Assays:
Type in all cases: functional
NCI-H23 = assay: Cytotoxicity against human NCI-H23 cells assessed as cellular growth at 10 uM after 48 hrs by SRB assay
Procedure, shortened: (§1)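 NCI-60 panel lines grown in RPMI 1640 with 5% FBS and 2 mM L-glutamine. Plated at 5000–40,000 cells/well and preincubated 24 h at 37 °C, 5% CO₂, with time-zero plates fixed in TCA. Compounds, dissolved in DMSO and diluted in medium, were applied for 48 h. Cells were TCA-fixed (10% final for adherent, 16% for suspension) and stained with 0.4% SRB in 1% acetic acid. Dye was solubilised in 10 mM Tris base and read at 515 nm; growth was expressed as a percentage of untreated control.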

IGROV-1 = assay: Antitumor activity against human IGROV1 cells after 48 hrs by SRB assay; details: IGROV-1, 48 h
Procedure, shortened: (§2)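 NCI60 panel in RPMI 1640 with 5% FBS and 2 mM L-glutamine. Cells were plated at 5000–40,000/well by doubling time, held 24 h, then time-zero plates were TCA-fixed. Five concentrations (10-fold or half-log dilutions of DMSO stocks) were applied for 48 h at 37 °C, 5% CO2. Cells were fixed with cold TCA (10% final adherent, 16% suspension) and stained with 0.4% SRB. Bound dye was dissolved in 10 mM Tris and read at 515 nm. GI50, TGI and LC50 were calculated per line.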

A549 [1] = assay: Cytotoxicity against human A549 cells assessed as cellular growth at 10 uM after 48 hrs by SRB assay
Procedure, shortened: (§3)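 NCI60 single-dose screen of cells in RPMI 1640 with 5% FBS and 2 mM L-glutamine, preincubated 24 h at 37 °C, 5% CO₂. Cells were then exposed 48 h to compound added from DMSO stock. TCA-fixed, stained with 0.4% SRB in 1% acetic acid, dye solubilised in 10 mM Tris base and read at 515 nm. Growth is given as percent of untreated control.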

SF-539 = assay: Antitumor activity against human SF539 cells after 48 hrs by SRB assay; details: SF-539, 48 h
Procedure, shortened: (§4)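 NCI60 panel cells grown in RPMI 1640 with 5% FBS and 2 mM L-glutamine, plated at 5000–40,000 cells/well and preincubated 24 h at 37 °C, 5% CO₂. Compound was added from DMSO at five concentrations, 10-fold or 1/2 log dilutions, then incubated 48 h.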

DU-145 = assay: Antitumor activity against human DU145 cells after 48 hrs by SRB assay; details: DU-145, 48 h; procedure, shortened: as §2
EKVX [2] = assay: Cytotoxicity against human EKVX cells assessed as cellular growth at 10 uM after 48 hrs by SRB assay; procedure, shortened: as §3
MOLT-4 [3] = assay: Cytotoxicity against human MOLT4 cells assessed as cellular growth at 10 uM after 48 hrs by SRB assay; procedure, shortened: as §1
K562 = assay: Antitumor activity against human K562 cells after 48 hrs by SRB assay; details: K562, 48 h; procedure, shortened: as §2
HOP-92 = assay: Antitumor activity against human HOP92 cells after 48 hrs by SRB assay; details: HOP-92, 48 h; procedure, shortened: as §2
HCT-15 = assay: Cytotoxicity against human HCT15 cells assessed as cellular growth at 10 uM after 48 hrs by SRB assay; procedure, shortened: as §3
CAKI-1 = assay: Cytotoxicity against human Caki1 cells assessed as cellular growth at 10 uM after 48 hrs by SRB assay; procedure, shortened: as §3
RPMI-8226 = assay: Antitumor activity against human RPMI8226 cells after 48 hrs by SRB assay; details: RPMI-8226, 48 h; procedure, shortened: as §2
MCF7 = assay: Antitumor activity against human MCF7 cells after 48 hrs by SRB assay; details: MCF7, 48 h; procedure, shortened: as §2
OVCAR-5 = assay: Cytotoxicity against human OVCAR5 cells assessed as cellular growth at 10 uM after 48 hrs by SRB assay; procedure, shortened: as §1
EKVX [4] = assay: Antitumor activity against human EKVX cells after 48 hrs by SRB assay; procedure, shortened: as §2
BT-549 = assay: Cytotoxicity against human BT549 cells assessed as cellular growth at 10 uM after 48 hrs by SRB assay; procedure, shortened: as §3
MDA-MB-468 = assay: Cytotoxicity against human MDA-MB-468 cells assessed as cellular growth at 10 uM after 48 hrs by SRB assay; procedure, shortened: as §1
A549 [5] = assay: Antitumor activity against human A549 cells after 48 hrs by SRB assay; details: A549, 48 h; procedure, shortened: as §2
SNB-19 = assay: Antitumor activity against human SNB19 cells after 48 hrs by SRB assay; details: SNB-19, 48 h; procedure, shortened: as §4
MOLT-4 [6] = assay: Antitumor activity against human MOLT4 cells after 48 hrs by SRB assay; details: MOLT-4, 48 h; procedure, shortened: as §2
U-251 = assay: Antitumor activity against human U251 cells after 48 hrs by SRB assay; details: U-251, 48 h; procedure, shortened: as §4
NCI-H522 = assay: Antitumor activity against human NCI-H522 cells after 48 hrs by SRB assay; details: NCI-H522, 48 h; procedure, shortened: as §2
SK-MEL-2 = assay: Antitumor activity against human SK-MEL-2 cells after 48 hrs by SRB assay; details: SK-MEL-2, 48 h; procedure, shortened: as §4
[7] = read-out: LC50 (the source's name)
[8] = read-out: pLC50 (the source's name) (converted)

COc1cc(/C(=C2\O[C@@H]([C@H]3COC(C)(C)O3)[C@H]3OC(C)(C)O[C@@H]23)c2ccc3ccccc3c2)cc(OC)c1OC
Activity (NCI-H23): 46.18%
GI50 (IGROV-1; read-out: GI50): 3.3 µM
CC50 (IGROV-1; [7]): > 100 µM
TGI (IGROV-1; read-out: TGI): > 100 µM
GI50 (IGROV-1; read-out: pGI50 (converted)): 2.82 µM
CC50 (IGROV-1; [8]): > 100 µM
TGI (IGROV-1; read-out: pTGI): > 100 µM
Activity (A549 [1]): -9.4%
GI50 (SF-539): 14.3 µM
TGI (SF-539): 79 µM
CC50 (SF-539; [7]): > 100 µM
GI50 (DU-145; read-out: GI50): 4.33 µM
CC50 (DU-145; [7]): > 100 µM
TGI (DU-145; read-out: TGI): > 100 µM
GI50 (DU-145; read-out: pGI50 (converted)): 4.37 µM
CC50 (DU-145; [8]): > 100 µM
TGI (DU-145; read-out: pTGI (converted)): > 100 µM
Activity (EKVX [2]): 53.7%
Activity (MOLT-4 [3]): 62.4%
GI50 (K562; read-out: GI50): 4.02 µM
CC50 (K562; [7]): > 100 µM
TGI (K562; read-out: TGI): > 100 µM
GI50 (K562; read-out: pGI50 (converted)): 3.98 µM
CC50 (K562; [8]): > 100 µM
TGI (K562; read-out: pTGI): > 100 µM
GI50 (HOP-92): 2.67 µM
TGI (HOP-92): 13.3 µM
CC50 (HOP-92; [7]): > 100 µM
Activity (HCT-15): 59.71%
Activity (CAKI-1): 38.73%
LC50 (concentration killing 50% of starting cells) (RPMI-8226): > 100 µM
GI50 (RPMI-8226; read-out: GI50): 33.3 µM
TGI (RPMI-8226; read-out: TGI): > 100 µM
GI50 (RPMI-8226; read-out: pGI50 (converted)): 33.1 µM
CC50 (RPMI-8226; [8]): > 100 µM
TGI (RPMI-8226; read-out: pTGI (converted)): > 100 µM
GI50 (MCF7; read-out: GI50): 3.69 µM
CC50 (MCF7; [7]): > 100 µM
TGI (MCF7; read-out: TGI): 14.4 µM
GI50 (MCF7; read-out: pGI50 (converted)): 3.63 µM
CC50 (MCF7; [8]): > 100 µM
TGI (MCF7; read-out: pTGI (converted)): 14.5 µM
Activity (OVCAR-5): 38.17%
GI50 (EKVX [4]; read-out: GI50): 5.59 µM
CC50 (EKVX [4]; [7]): > 100 µM
TGI (EKVX [4]; read-out: TGI): > 100 µM
GI50 (EKVX [4]; read-out: pGI50 (converted)): 5.62 µM
CC50 (EKVX [4]; [8]): > 100 µM
TGI (EKVX [4]; read-out: pTGI): > 100 µM
Activity (BT-549): 22.16%
Activity (MDA-MB-468): 51.21%
GI50 (A549 [5]; read-out: GI50): 3.09 µM
CC50 (A549 [5]; [7]): > 100 µM
TGI (A549 [5]; read-out: TGI): 9.55 µM
GI50 (A549 [5]; read-out: pGI50 (converted)): 3.09 µM
CC50 (A549 [5]; [8]): > 100 µM
TGI (A549 [5]; read-out: pTGI (converted)): 9.55 µM
GI50 (SNB-19): 2.49 µM
TGI (SNB-19): 6.08 µM
CC50 (SNB-19; [7]): > 100 µM
LC50 (concentration killing 50% of cells) (MOLT-4 [6]): > 100 µM
GI50 (MOLT-4 [6]; read-out: GI50): > 100 µM
TGI (MOLT-4 [6]; read-out: TGI): > 100 µM
GI50 (MOLT-4 [6]; read-out: pGI50 (converted)): 100 µM
CC50 (MOLT-4 [6]; [8]): > 100 µM
TGI (MOLT-4 [6]; read-out: pTGI): > 100 µM
GI50 (U-251): 3.12 µM
TGI (U-251): 11.8 µM
CC50 (U-251; [7]): > 100 µM
GI50 (NCI-H522): 2.26 µM
TGI (NCI-H522): 6.54 µM
CC50 (NCI-H522; [7]): > 100 µM
GI50 (SK-MEL-2): 1.53 µM
TGI (SK-MEL-2): 4.12 µM
CC50 (SK-MEL-2; [7]): 24.1 µM
